Experiments:
radiolabeled lipoplexes = assay: DNA binding and release of lipoplexes to hydrogel surfaces; details: for amount of bound DNA retained: release study, by day 6
Outline: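 Cell-free hydrogels carrying 5 mM RDG, KDKG, K4 or K8 peptide, washed immediately and after 1 h swelling in uDMEM. Radiolabelled TransFast–plasmid lipoplexes in uDMEM added at 2 µg DNA/well for 2 h at room temperature. Unbound solution removed and scintillation-counted. Gels washed twice with uDMEM immediately and at 2, 4 and 6 h, then sampled periodically with replacement for 6 days. Counts converted to DNA via standard curve.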

Recombinant rat β-NGF = Recombinant rat β-NGF (Rattus norvegicus, UniProt P25427); assay: NGF binding and release from hydrogels; details: for NGF remaining in solution after incubation: 10 ng/well NGF in uDMEM, 2 h, ELISA, 10% PEG hydrogels, 5 mM peptide; for release of NGF from hydrogels: monitored over 48 h after initial binding
Recombinant rat β-NGF, sequence (P25427 122-241): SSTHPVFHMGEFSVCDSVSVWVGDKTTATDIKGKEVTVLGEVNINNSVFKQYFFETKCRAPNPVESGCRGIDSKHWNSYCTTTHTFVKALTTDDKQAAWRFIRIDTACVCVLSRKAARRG
Outline: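 Recombinant rat β-NGF at 0.05 µg/mL final in uDMEM added. Media collected with replacement at 2, 4, 6, 24 and 48 h and stored at −80 °C. Sandwich ELISA gave bound NGF and cumulative release.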

[1] = cited from earlier work

Row | Substance | mean quantity of vector bound, greater than KDKG and RDG conditions (radiolabeled lipoplexes; throughout the 6-day release study) | NGF remaining in solution after incubation (Recombinant rat β-NGF) [ng] | release of NGF from hydrogels (Recombinant rat β-NGF) | amount of bound DNA retained (radiolabeled lipoplexes) [%] | diffusivity of NGF, DN [1] | rate constant for NGF degradation, kdeg ([1]; in buffered solution) [min⁻¹]
1 | GCGKKKK [K4] | approximately 5% | 3.4 | intermediate between the RDG and K8 conditions | – | – | –
2 | GCGYGKKKKKKKK [K8] | – | 3.2 | lowest | 41 | – | –
3 | GCGYGRDGSPG [reference compound] | – | 3.8 | – | 20 | – | –
4 | NGF: nerve growth factor protein | – | – | – | – | 12 × 10^−7 cm^2/s | 0.0029

From article PMC3100417 (Biomaterials, 2011)
